In ChEMBL document CHEMBL3785002, “Lead optimization of the VU0486321 series of mGlu1 PAMs. Part 3. Engineering plasma stability by discovery and optimization of isoindolinone analogs” (Bioorg Med Chem Lett, 2016):

How the values were obtained:
[1] = target: T1, Metabotropic glutamate receptor 1 (Homo sapiens, UniProt Q13255); test: Positive allosteric modulatory activity at human mGlu1 receptor expressed in wild type T-Rex293 cells assessed as increase in glutamate-induced calcium mobilization pre-incubated for 2.5 mins before glutamate stimulation for 1 min relative to glutamate alone; type: functional, cell-based
Method in brief: (§1)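 Tetracycline-inducible human mGlu1 WT T-REx-293 cells were induced overnight with 50 ng/mL tetracycline in dialyzed-FBS medium. Cells were loaded with 1.15 μM Fluo-4 AM in HBSS/20 mM HEPES/2.5 mM probenecid for 45 min at 37 °C. Compounds (half-log series in DMSO) were added for 2.5 min, then an EC20 of glutamate for 1 min. Calcium flux was read on Flexstation; ECmax glutamate served as reference. n=3 in triplicate.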
Target sequence in this assay (Q13255 19-1194 limits assumed): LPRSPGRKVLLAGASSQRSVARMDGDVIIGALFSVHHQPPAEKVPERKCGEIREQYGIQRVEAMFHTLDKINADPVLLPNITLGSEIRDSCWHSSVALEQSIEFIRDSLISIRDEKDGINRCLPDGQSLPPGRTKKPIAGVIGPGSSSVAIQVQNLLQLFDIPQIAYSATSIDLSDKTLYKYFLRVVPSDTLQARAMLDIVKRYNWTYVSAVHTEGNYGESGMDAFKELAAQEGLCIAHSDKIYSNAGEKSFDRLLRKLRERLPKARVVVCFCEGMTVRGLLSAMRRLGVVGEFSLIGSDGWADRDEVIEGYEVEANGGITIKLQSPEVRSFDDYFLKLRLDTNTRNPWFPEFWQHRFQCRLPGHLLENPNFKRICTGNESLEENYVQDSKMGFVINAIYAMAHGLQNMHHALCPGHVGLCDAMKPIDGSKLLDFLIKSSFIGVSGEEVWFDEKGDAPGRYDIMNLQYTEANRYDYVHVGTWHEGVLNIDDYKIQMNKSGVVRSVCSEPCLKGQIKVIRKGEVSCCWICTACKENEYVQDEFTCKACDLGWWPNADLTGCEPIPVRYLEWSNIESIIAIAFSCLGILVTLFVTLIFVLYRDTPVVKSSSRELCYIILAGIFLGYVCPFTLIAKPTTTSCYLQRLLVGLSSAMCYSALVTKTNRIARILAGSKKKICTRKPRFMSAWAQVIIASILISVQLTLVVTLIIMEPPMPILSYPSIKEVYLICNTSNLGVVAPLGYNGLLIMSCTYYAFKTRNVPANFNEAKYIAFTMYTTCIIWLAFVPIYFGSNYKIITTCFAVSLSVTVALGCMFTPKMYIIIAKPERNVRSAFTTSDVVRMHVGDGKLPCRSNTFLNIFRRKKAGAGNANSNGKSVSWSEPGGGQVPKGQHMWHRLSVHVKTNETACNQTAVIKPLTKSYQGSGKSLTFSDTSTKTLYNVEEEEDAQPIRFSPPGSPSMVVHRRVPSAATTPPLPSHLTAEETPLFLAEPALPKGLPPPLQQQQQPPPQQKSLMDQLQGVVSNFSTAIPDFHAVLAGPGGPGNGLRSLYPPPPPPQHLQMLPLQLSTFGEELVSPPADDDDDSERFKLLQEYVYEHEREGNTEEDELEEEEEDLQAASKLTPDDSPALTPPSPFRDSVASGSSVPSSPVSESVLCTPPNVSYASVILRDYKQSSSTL

[2] = target: T1, Metabotropic glutamate receptor 1; test: Positive allosteric modulatory activity at human mGlu1 receptor expressed in wild type T-Rex293 cells assessed as increase in glutamate-induced calcium mobilization pre-incubated for 2.5 mins before glutamate stimulation for 1 min; type: functional, cell-based; method in brief: as §1
Target sequence in this assay (Q13255 whole entry): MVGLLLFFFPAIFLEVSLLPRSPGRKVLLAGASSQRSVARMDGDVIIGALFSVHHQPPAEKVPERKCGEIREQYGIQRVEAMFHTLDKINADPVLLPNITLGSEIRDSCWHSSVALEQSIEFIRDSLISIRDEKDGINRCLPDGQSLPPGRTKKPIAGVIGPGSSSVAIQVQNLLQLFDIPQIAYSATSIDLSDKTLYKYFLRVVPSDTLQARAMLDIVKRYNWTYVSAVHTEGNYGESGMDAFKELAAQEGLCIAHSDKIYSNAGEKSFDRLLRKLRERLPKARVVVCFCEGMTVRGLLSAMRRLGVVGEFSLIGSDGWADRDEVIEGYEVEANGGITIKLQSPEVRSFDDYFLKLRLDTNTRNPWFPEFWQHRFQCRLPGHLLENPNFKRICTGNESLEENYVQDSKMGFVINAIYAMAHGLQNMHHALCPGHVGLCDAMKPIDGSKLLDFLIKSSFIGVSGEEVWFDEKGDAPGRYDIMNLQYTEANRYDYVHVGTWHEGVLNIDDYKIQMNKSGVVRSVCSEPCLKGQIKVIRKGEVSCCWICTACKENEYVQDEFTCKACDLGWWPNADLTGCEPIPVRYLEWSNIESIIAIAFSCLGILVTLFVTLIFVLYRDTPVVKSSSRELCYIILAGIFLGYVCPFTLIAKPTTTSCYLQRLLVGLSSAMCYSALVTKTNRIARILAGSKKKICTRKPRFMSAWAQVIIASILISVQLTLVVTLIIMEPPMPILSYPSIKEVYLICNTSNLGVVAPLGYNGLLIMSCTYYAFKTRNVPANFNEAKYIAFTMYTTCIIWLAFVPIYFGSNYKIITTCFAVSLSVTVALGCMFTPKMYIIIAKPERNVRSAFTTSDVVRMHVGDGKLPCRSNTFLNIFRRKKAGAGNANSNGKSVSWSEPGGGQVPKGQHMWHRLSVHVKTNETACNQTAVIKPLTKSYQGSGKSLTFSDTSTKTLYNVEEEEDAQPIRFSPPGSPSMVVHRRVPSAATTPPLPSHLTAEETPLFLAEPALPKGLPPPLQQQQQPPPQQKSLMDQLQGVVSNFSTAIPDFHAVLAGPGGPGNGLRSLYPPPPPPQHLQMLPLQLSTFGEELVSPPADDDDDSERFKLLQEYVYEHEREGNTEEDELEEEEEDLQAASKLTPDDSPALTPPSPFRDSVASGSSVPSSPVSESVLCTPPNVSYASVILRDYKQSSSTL

[3] = Fraction unbound in rat plasma; type: ADME, cell-free
[4] = Fraction unbound in human plasma; type: ADME, cell-free
T-Rex 293 = test: Selectivity ratio of EC50 for human mGlu4 receptor expressed in wild type T-Rex 293 cells to EC50 for human mGlu1 receptor expressed in wild type T-Rex 293 cells; type: cell-based; details: T-Rex293
Cytochrome P450 1A2 = target: T2, Cytochrome P450 1A2 (Homo sapiens, UniProt P05177); test: Inhibition of CYP1A2 (unknown origin); type: ADME
T2 sequence (P05177 whole entry): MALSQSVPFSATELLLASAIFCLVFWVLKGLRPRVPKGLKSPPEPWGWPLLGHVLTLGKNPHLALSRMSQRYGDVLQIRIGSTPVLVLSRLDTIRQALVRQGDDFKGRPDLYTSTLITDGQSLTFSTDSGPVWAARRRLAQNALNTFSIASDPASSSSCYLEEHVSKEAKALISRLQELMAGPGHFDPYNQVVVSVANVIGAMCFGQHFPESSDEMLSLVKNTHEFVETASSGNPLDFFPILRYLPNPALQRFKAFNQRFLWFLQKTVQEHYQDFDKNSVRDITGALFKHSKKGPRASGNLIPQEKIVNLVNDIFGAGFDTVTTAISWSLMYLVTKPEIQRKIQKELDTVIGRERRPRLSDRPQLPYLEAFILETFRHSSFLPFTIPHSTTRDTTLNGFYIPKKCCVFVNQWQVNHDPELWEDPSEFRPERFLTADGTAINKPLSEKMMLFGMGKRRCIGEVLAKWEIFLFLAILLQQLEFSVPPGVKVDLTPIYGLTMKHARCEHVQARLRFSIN

[5] = Mean residence time in rat; type: ADME, organism-based; details: in vivo
[6] = Ratio of drug level in brain to plasma in rat; type: ADME
Plasma [7] = test: Drug uptake in rat plasma; type: ADME
[8] = target: Metabotropic glutamate receptor 4 (Homo sapiens, UniProt Q14833); test: Positive allosteric modulatory activity at human mGlu4 receptor expressed in wild type T-Rex293 cells assessed as increase in glutamate-induced calcium mobilization pre-incubated for 2.5 mins before glutamate stimulation for 1 min; type: functional, cell-based
Sequence of Metabotropic glutamate receptor 4 (Q14833 whole entry): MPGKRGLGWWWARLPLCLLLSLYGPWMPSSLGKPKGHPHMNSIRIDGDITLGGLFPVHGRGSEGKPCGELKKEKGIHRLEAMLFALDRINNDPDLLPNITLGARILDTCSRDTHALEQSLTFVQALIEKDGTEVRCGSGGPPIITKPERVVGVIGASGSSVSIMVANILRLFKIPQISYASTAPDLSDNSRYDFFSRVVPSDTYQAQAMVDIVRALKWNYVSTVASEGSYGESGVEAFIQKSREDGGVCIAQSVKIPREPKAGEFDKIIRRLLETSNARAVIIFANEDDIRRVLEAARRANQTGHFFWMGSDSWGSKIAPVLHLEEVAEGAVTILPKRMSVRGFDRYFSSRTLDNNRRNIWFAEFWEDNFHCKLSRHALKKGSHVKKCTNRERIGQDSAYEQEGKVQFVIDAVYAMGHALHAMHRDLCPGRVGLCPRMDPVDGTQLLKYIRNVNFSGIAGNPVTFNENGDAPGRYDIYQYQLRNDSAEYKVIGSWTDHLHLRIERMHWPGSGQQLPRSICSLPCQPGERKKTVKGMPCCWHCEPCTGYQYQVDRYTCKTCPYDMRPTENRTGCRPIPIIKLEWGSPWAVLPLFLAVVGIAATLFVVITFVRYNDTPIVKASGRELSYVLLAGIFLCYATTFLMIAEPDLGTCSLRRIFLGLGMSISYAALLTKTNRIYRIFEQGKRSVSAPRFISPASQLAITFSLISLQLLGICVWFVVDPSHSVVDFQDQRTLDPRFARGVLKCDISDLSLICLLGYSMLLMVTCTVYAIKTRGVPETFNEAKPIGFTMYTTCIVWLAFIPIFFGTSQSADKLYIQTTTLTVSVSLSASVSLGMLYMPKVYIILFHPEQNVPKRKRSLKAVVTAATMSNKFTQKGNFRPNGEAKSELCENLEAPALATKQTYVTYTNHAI

Cytochrome P450 3A4 = Cytochrome P450 3A4 (Homo sapiens, UniProt P08684); test: Inhibition of […] (unknown origin); type: ADME
Sequence of Cytochrome P450 3A4 (P08684 whole entry): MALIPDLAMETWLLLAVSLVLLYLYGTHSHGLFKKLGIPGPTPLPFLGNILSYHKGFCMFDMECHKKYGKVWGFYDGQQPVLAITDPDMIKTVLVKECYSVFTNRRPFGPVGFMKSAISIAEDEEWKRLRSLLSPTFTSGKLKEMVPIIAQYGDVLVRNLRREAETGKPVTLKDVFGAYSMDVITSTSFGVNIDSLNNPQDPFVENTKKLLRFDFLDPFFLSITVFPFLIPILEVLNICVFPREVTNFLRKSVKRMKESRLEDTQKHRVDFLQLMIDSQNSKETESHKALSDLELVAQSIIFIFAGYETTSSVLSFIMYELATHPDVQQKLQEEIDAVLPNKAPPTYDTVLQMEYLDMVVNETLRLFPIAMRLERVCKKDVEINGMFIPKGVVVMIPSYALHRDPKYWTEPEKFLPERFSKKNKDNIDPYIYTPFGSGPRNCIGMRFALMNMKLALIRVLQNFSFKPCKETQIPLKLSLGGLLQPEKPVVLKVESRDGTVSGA

Brain = test: Drug uptake in rat brain; type: ADME, tissue-based; details: in vivo
Cytochrome P450 2D6 = Cytochrome P450 2D6 (Homo sapiens, UniProt P10635); test: Inhibition of CYP2D6 (unknown origin); type: ADME
Sequence of Cytochrome P450 2D6 (P10635 whole entry): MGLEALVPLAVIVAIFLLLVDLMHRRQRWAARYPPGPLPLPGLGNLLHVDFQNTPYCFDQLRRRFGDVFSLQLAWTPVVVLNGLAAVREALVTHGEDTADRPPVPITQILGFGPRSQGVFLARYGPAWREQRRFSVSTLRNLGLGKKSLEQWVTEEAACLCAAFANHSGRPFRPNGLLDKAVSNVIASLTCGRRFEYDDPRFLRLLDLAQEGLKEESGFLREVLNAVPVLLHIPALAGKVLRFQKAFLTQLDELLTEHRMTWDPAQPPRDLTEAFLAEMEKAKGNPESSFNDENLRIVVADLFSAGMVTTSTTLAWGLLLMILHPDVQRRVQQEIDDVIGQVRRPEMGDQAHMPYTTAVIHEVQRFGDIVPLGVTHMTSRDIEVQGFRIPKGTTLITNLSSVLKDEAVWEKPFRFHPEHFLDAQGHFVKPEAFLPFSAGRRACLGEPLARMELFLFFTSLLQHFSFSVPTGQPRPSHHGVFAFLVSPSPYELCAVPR

[9] = Plasma protein binding in human; type: ADME, cell-free
Rattus norvegicus [10] = species: Rattus norvegicus; test: Half life in rat; type: ADME, organism-based; details: in vivo
Liver microsome [11] = test: Stability in rat liver microsomes; type: ADME
[12] = Protein binding in rat brain; type: ADME, tissue-based; details: read-out: PB
Rattus norvegicus [13] = species: Rattus norvegicus; test: Volume of distribution in rat; type: ADME, organism-based; details: in vivo
Liver microsome [14] = test: Stability in human liver microsomes; type: ADME
Cytochrome P450 2C9 = Cytochrome P450 2C9 (Homo sapiens, UniProt P11712); test: Inhibition of CYP2C9 (unknown origin); type: ADME
Sequence of Cytochrome P450 2C9 (P11712 whole entry): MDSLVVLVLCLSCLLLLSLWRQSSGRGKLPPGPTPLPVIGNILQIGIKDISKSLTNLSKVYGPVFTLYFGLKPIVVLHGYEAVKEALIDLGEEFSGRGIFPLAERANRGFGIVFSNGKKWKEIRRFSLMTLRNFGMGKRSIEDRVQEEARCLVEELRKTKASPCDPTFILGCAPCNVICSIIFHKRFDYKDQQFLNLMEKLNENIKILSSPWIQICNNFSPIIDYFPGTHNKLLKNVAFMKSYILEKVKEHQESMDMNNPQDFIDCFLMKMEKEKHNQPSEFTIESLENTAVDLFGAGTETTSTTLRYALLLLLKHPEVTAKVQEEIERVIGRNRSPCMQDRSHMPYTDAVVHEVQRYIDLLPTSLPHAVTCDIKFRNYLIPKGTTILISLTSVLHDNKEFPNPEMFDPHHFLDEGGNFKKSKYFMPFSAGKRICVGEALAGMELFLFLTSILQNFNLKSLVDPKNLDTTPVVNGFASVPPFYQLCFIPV

[15] = Intrinsic clearance in rat; type: ADME, organism-based; details: in vivo
Plasma [16] = test: Stability in rat plasma; type: ADME, cell-free
[17] = Intrinsic clearance in human; type: ADME, organism-based; details: in vivo
Plasma [18] = test: Stability in human plasma; type: ADME, cell-free

SMILES	%max [1] [%]	EC50 ([2]; read-out: EC50) [µM]	other results
Cc1cccnc1C(=O)Nc1ccc(N2Cc3c(Cl)cccc3C2=O)c(Cl)c1	97	1.36	EC50 ([2]; read-out: pEC50 (converted)): 1.45 µM
Cc1ccoc1C(=O)Nc1ccc(N2Cc3c(F)cccc3C2=O)c(Cl)c1	82	0.878	EC50 ([2]; read-out: pEC50 (converted)): 0.891 µM; fraction unbound [3]: < 0.01; fraction unbound [4]: < 0.01
Cc1ccoc1C(=O)Nc1ccc(N2Cc3ccccc3C2=O)c(Cl)c1Cl	–	> 10	–
O=C(Nc1ccc(N2Cc3ccccc3C2=O)c(Cl)c1)c1ncccc1Cl	–	> 10	–
Cc1ccoc1C(=O)Nc1ccc(N2Cc3c(cccc3C(F)(F)F)C2=O)c(Cl)c1	105	1.13	fraction unbound [3]: < 0.01; fraction unbound [4]: < 0.01
Cc1ccoc1C(=O)Nc1ccc(NC(=O)c2ccccc2)c(Cl)c1	–	> 10	–
Cc1ccoc1C(=O)Nc1ccc(N2Cc3c(Cl)cccc3C2=O)cc1F	86	1.26	–
Cc1ccoc1C(=O)Nc1ccc(N2Cc3cccc(Cl)c3C2=O)c(Cl)c1	108	0.484	fraction unbound [3]: < 0.01; fraction unbound [4]: < 0.01
Cc1ccoc1C(=O)Nc1ccc(N2Cc3c(Cl)cccc3C2=O)cc1	99	0.245	–
Cc1ccoc1C(=O)Nc1ccc(N2C(=O)c3cccc(F)c3C2=O)c(Cl)c1	–	–	Ratio EC50 (T-Rex 293): 35
Cc1scnc1C(=O)Nc1ccc(N2Cc3cccc(Cl)c3C2=O)c(Cl)c1	69	4.69	EC50 ([2]; read-out: pEC50 (converted)): 4.79 µM
Cc1ccoc1C(=O)Nc1ccc(N2C(=O)[C@H]3CCCC[C@H]3C2=O)c(Cl)c1	–	> 10	–
Cc1ccoc1C(=O)Nc1ccc(N2Cc3ccccc3C2=O)cc1F	–	> 10	–
Cc1ccoc1C(=O)Nc1ccc(N2Cc3ccccc3C2)c(Cl)c1	95	1.76	–
Cc1ccoc1C(=O)Nc1ccc(N2Cc3cc(Cl)ccc3C2=O)c(Cl)c1	58	> 10	fraction unbound [3]: < 0.01; fraction unbound [4]: < 0.01
Cc1ccoc1C(=O)Nc1ccc(N2Cc3c(C#N)cccc3C2=O)c(Cl)c1	107	2.09	EC50 ([2]; read-out: pEC50 (converted)): 2.14 µM; fraction unbound [3]: < 0.01; fraction unbound [4]: < 0.01
Cc1ccoc1C(=O)Nc1ccc(N2Cc3c(Cl)cccc3C2=O)c(Cl)c1	88	0.211	IC50 (Cytochrome P450 1A2): > 30 µM; MRT [5]: 5.03 h; BPR [6]: 1.36; Cp/dose (Plasma [7]): 193 nM; EC50 [8]: > 10 µM; IC50 (Cytochrome P450 3A4): > 30 µM; Druguptake/dose (Brain): 269 nM; IC50 (Cytochrome P450 2D6): > 30 µM; PPB [9]: > 99%; t1/2 (Rattus norvegicus [10]): 1.55 h; Stability (Liver microsome [11]): Stable; fraction unbound [12]: < 0.01; Vd (Rattus norvegicus [13]): 3.36 L/kg; fraction unbound [4]: < 0.01; Stability (Liver microsome [14]): Stable; IC50 (Cytochrome P450 2C9): > 30 µM
Cc1cccnc1C(=O)Nc1ccc(N2Cc3cccc(Cl)c3C2=O)c(Cl)c1	78	> 10	–
Cc1ccoc1C(=O)Nc1ccc(N2Cc3c(Br)cccc3C2=O)c(Cl)c1	99	0.391	fraction unbound [3]: < 0.01; fraction unbound [4]: < 0.01
Cc1ccoc1C(=O)Nc1ccc(N2C(=O)Cc3ccccc3C2=O)c(Cl)c1	105	0.242	inhibition (INH) (Cytochrome P450 1A2; human): Not Active; inhibition (INH) (Cytochrome P450 3A4; human): Not Active; inhibition (INH) (Cytochrome P450 2D6; human): Not Active; EC50 ([2]; read-out: pEC50 (converted)): 0.224 µM; CLhep predicted [15]: 54 mL/min/kg; Stability (Plasma [16]): Unstable; CLhep predicted [17]: 13.5 mL/min/kg; inhibition (INH) (Cytochrome P450 2C9; human): Not Active; Stability (Plasma [18]): Unstable
Cc1ccoc1C(=O)Nc1ccc(N2Cc3cccc(Cl)c3C2=O)cc1F	–	> 10	–
Cc1ccoc1C(=O)Nc1ccc(N2Cc3cccc(Cl)c3C2=O)cc1	101	0.353	–
Cc1ccoc1C(=O)Nc1ccc(N2Cc3nccnc3C2=O)c(Cl)c1	–	> 10	fraction unbound [3]: < 0.01; fraction unbound [4]: < 0.01
Cc1scnc1C(=O)Nc1ccc(N2Cc3ccccc3C2=O)c(Cl)c1	33	> 10	–
Cc1ccoc1C(=O)Nc1ccc(N2Cc3cccnc3C2=O)c(Cl)c1	–	> 10	fraction unbound [3]: < 0.01; fraction unbound [4]: < 0.01
Cc1ccoc1C(=O)Nc1ccc(N2Cc3ccccc3C2=O)cc1	94	1.56	–

SMILES	%max [1] [%]	EC50 ([2]; read-out: EC50) [µM]	other results
O=C(Nc1ccc(N2C(=O)c3cccc(Cl)c3C2=O)c(Cl)c1)c1ncccc1Cl	–	–	EC50 [8]: > 10 µM
Cc1ccoc1C(=O)Nc1ccc(N2CCOc3ncccc32)c(Cl)c1	93	2.61	–
Cc1ccoc1C(=O)Nc1ccc(N2CCc3ccccc32)c(Cl)c1	82	5.71	–
Cc1ccoc1C(=O)Nc1ccc(N2CCc3ccccc3C2=O)c(Cl)c1	94	0.781	–
Cc1ccoc1C(=O)Nc1ccc(N2Cc3ccccc3C2=O)c(Cl)c1	91	3.72	Stability (Liver microsome [11]): Stable; Stability (Liver microsome [14]): Stable
Cc1ccoc1C(=O)Nc1ccc(N2CCc3ccccc3C2)c(Cl)c1	107	2.47	EC50 ([2]; read-out: pEC50 (converted)): 1.32 µM
Cc1ccoc1C(=O)Nc1ccc(N2Cc3cccnc3C2)c(Cl)c1	78	9.55	–
Cc1ccc2c(c1)C(=O)N(c1ccc(NC(=O)c3occc3C)c(F)c1)C2=O	70	0.0257	Ratio EC50 (T-Rex 293): > 450
Cc1ccoc1C(=O)Nc1ccc(N2C(=O)CCc3ccccc32)c(Cl)c1	107	1.29	EC50 ([2]; read-out: pEC50 (converted)): 1.32 µM; Stability (Plasma [16]): Stable; Stability (Plasma [18]): Stable
Cc1ccoc1C(=O)Nc1ccc(N2C(=O)c3ccccc3C2(C)C)c(Cl)c1	76	6.93	EC50 ([2]; read-out: pEC50 (converted)): 7.08 µM; fraction unbound [3]: < 0.01; fraction unbound [4]: < 0.01
Cc1ccoc1C(=O)Nc1ccc(N2Cc3c(Cl)cccc3C2=O)c(Cl)c1Cl	–	> 10	–
O=C(Nc1ccc(N2Cc3c(Cl)cccc3C2=O)c(Cl)c1)c1ncccc1Cl	93	1.27	–
Cc1ccoc1C(=O)Nc1ccc(N2CCOc3ccccc32)c(Cl)c1	99	3.62	–
Cc1ccoc1C(=O)Nc1ccc(NC(=O)c2ccccc2C(=O)O)c(Cl)c1	108	0.93	–
Cc1ccoc1C(=O)Nc1ccc(N2Cc3cccc(Cl)c3C2=O)c(Cl)c1Cl	81	6.52	EC50 ([2]; read-out: pEC50 (converted)): 6.61 µM
Cc1ccoc1C(=O)Nc1ccc(N2Cc3ncccc3C2=O)c(Cl)c1	–	> 10	fraction unbound [3]: < 0.01; fraction unbound [4]: < 0.01
COc1cccc2c1CN(c1ccc(NC(=O)c3occc3C)cc1Cl)C2=O	–	> 10	fraction unbound [3]: < 0.01; fraction unbound [4]: < 0.01
Cc1ccoc1C(=O)Nc1ccc(N2C(=O)c3ccccc3C2=O)cc1F	–	–	Ratio EC50 (T-Rex 293): > 793
Cc1ccoc1C(=O)Nc1ccc(N2C(=O)Cc3ccccc32)c(Cl)c1	–	> 10	–
Cc1ccoc1C(=O)Nc1ccc(N2Cc3c(C)cccc3C2=O)c(Cl)c1	89	1.07	EC50 ([2]; read-out: pEC50 (converted)): 1.1 µM; fraction unbound [3]: < 0.01; fraction unbound [4]: < 0.01
Cc1scnc1C(=O)Nc1ccc(N2Cc3c(Cl)cccc3C2=O)c(Cl)c1	66	0.954	–
Cc1cccnc1C(=O)Nc1ccc(N2Cc3ccccc3C2=O)c(Cl)c1	–	> 10	–
Cc1ccoc1C(=O)Nc1ccc(N2C(=O)[C@@H]3CCCC[C@H]3C2=O)c(Cl)c1 (relative stereo)	–	> 10	–
Cc1ccoc1C(=O)Nc1ccc(N2C(=O)Cc3ccccc3CC2=O)c(Cl)c1	95	3.5	EC50 ([2]; read-out: pEC50 (converted)): 3.63 µM
O=C(Nc1ccc(N2Cc3cccc(Cl)c3C2=O)c(Cl)c1)c1ncccc1Cl	51	> 10	–
